ChEMBL document CHEMBL5674883, “The Heterochromatin Landscape in Migrating Cells and the Importance of H3K27me3 for Associated Transcriptome Alterations” (Cells, 2018)

Key:
Format in all cases: cell-based
[1] = biological target: T1, RNA polymerase II (Mus musculus) (UniProt P08775+Q8CFI7+P97760+A0A3Q4L2S8+Q80UW8+P61219+P62488+Q923G2+P60898+O08740+Q63871+P62876); assay: Inhibition of RNA polymerase II in mouse B16-F1 migrating cells assessed as fold change in Ets1-RNA stability at 0.1 mM measured by […] analysis relative to control cells
Method in brief: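 Mouse B16-F1 melanoma cells grown to confluence on fibronectin in DMEM/10% FCS at 37 °C, 7% CO2. Migration induced by multiple scratches and 3 h incubation; unscratched controls. DRB 0.1 mM added 3 h before lysis. RNA from poly A-selected mRNA was sequenced (RNA-seq, three replicates per DRB group). Fold change computed for DRB-treated migrating vs DRB-treated control cells; cutoffs fold change >1.3, FDR <0.05.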

[2] = biological target: T1, RNA polymerase II (Mus musculus); assay: Inhibition of RNA polymerase II in mouse B16-F1 migrating cells assessed as fold change in Tmsb10-RNA stability at 0.1 mM measured by […] analysis relative to control cells
[3] = biological target: T1, RNA polymerase II (Mus musculus); assay: Inhibition of RNA polymerase II in mouse B16-F1 migrating cells assessed as fold change in Grhpr-RNA stability at 0.1 mM measured by ChIP-seq analysis relative to control cells
[4] = biological target: T1, RNA polymerase II (Mus musculus); assay: Inhibition of RNA polymerase II in mouse B16-F1 migrating cells assessed as fold change in Vps72-RNA stability at 0.1 mM measured by […] analysis relative to control cells
[5] = biological target: T1, RNA polymerase II (Mus musculus); assay: Inhibition of RNA polymerase II in mouse B16-F1 migrating cells assessed as fold change in Socs5-RNA stability at 0.1 mM measured by […] analysis relative to control cells
[6] = biological target: T1, RNA polymerase II (Mus musculus); assay: Inhibition of RNA polymerase II in mouse B16-F1 migrating cells assessed as fold change in Nrp1-RNA stability at 0.1 mM measured by […] analysis relative to control cells
[7] = biological target: T1, RNA polymerase II (Mus musculus); assay: Inhibition of RNA polymerase II in mouse B16-F1 migrating cells assessed as fold change in Yes1-RNA stability at 0.1 mM measured by […] analysis relative to control cells
[8] = biological target: T1, RNA polymerase II (Mus musculus); assay: Inhibition of RNA polymerase II in mouse B16-F1 migrating cells assessed as fold change in Calu-RNA stability at 0.1 mM measured by […] analysis relative to control cells
[9] = biological target: T1, RNA polymerase II (Mus musculus); assay: Inhibition of RNA polymerase II in mouse B16-F1 migrating cells assessed as fold change in Orc4-RNA stability at 0.1 mM measured by […] analysis relative to control cells
[10] = biological target: T1, RNA polymerase II (Mus musculus); assay: Inhibition of RNA polymerase II in mouse B16-F1 migrating cells assessed as fold change in Rest-RNA stability at 0.1 mM measured by […] analysis relative to control cells
[11] = biological target: Histone-lysine N-methyltransferase EZH2 (Mus musculus) (UniProt Q61188); assay: Inhibition of EZH2 in mouse B16-F1 migrating cells assessed as fold change in H3K27me3-buffered regulated Fam60a-mRNA expression at 3 uM measured by […] analysis relative to control cells
Sequence of Histone-lysine N-methyltransferase EZH2 (Mus musculus) (Q61188 whole entry): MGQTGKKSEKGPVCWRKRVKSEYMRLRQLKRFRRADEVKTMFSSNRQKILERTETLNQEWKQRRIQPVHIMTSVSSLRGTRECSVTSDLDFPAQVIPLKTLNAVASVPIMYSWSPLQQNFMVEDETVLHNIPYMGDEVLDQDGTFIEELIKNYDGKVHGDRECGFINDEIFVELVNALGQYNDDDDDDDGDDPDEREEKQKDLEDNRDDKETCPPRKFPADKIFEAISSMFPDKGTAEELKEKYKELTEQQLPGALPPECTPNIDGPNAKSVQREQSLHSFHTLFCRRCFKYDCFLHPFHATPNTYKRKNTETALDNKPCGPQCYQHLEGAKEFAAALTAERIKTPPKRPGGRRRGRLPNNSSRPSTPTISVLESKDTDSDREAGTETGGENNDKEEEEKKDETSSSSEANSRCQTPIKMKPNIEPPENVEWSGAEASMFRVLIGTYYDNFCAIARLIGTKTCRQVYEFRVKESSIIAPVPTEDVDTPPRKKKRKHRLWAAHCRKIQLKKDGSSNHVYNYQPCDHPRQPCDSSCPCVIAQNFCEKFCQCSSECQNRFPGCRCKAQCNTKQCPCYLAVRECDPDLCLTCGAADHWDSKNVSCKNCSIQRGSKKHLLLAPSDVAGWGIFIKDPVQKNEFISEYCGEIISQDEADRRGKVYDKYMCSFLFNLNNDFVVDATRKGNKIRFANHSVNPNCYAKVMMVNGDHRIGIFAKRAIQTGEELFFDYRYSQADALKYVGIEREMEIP
Method in brief: (§1)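 Confluent B16-F1 cells on fibronectin-coated plates, cultured at 37 °C and 7% CO2, were scratched at multiple sites to induce migration. They were then held 3 h in growth medium containing 3 µM GSK343, with the inhibitor added 3 h before lysis. Unscratched cells served as controls. Poly A mRNA was analysed by RNA-seq (n=3 GSK343, n=5 controls). Linear models removed batch effects, and buffered genes were those altered only under GSK343 (FDR <0.05, fold change >1.3).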

[12] = biological target: Histone-lysine N-methyltransferase EZH2 (Mus musculus) (UniProt Q61188); assay: Inhibition of EZH2 in mouse B16-F1 migrating cells assessed as fold change in H3K27me3-buffered regulated A130010J15Rik-mRNA expression at 3 uM measured by […] analysis relative to control cells; method in brief: as §1
[13] = biological target: Histone-lysine N-methyltransferase EZH2 (Mus musculus) (UniProt Q61188); assay: Inhibition of EZH2 in mouse B16-F1 migrating cells assessed as fold change in H3K27me3-buffered regulated Arid4a-mRNA expression at 3 uM measured by ChIP-seq analysis relative to control cells; method in brief: as §1
[14] = biological target: Histone-lysine N-methyltransferase EZH2 (Mus musculus) (UniProt Q61188); assay: Inhibition of EZH2 in mouse B16-F1 migrating cells assessed as fold change in H3K27me3-dependent regulated Gm43909-mRNA expression at 3 uM measured by […] analysis relative to control cells
Method in brief: (§2)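 Confluent B16-F1 cells on fibronectin-coated plates were scratched at multiple sites, washed once with DMEM and left to migrate 3 h in growth medium (37 °C, 7% CO2); unscratched cells served as control. GSK343 (3 µM) was added 3 h before lysis. Poly A mRNA was sequenced (RNA-seq), with 5 replicates for untreated and 3 for treated cells. Differential expression was called by linear model with batch correction, at FDR <0.05 and fold change ≥1.3.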

[15] = biological target: Histone-lysine N-methyltransferase EZH2 (Mus musculus) (UniProt Q61188); assay: Inhibition of EZH2 in mouse B16-F1 migrating cells assessed as fold change in H3K27me3-buffered regulated Synm-mRNA expression at 3 uM measured by […] analysis relative to control cells; method in brief: as §2
[16] = biological target: Histone-lysine N-methyltransferase EZH2 (Mus musculus) (UniProt Q61188); assay: Inhibition of EZH2 in mouse B16-F1 migrating cells assessed as fold change in H3K27me3-buffered regulated Foxa1-mRNA expression at 3 uM measured by […] analysis relative to control cells; method in brief: as §1
[17] = biological target: Histone-lysine N-methyltransferase EZH2 (Mus musculus) (UniProt Q61188); assay: Inhibition of EZH2 in mouse B16-F1 migrating cells assessed as fold change in H3K27me3-buffered regulated Stk10-mRNA expression at 3 uM measured by ChIP-seq analysis relative to control cells; method in brief: as §2
[18] = biological target: Histone-lysine N-methyltransferase EZH2 (Mus musculus) (UniProt Q61188); assay: Inhibition of EZH2 in mouse B16-F1 migrating cells assessed as fold change in H3K27me3-independent regulated Cntnap1-mRNA expression at 3 uM measured by […] analysis relative to control cells; method in brief: as §2
[19] = biological target: Histone-lysine N-methyltransferase EZH2 (Mus musculus) (UniProt Q61188); assay: Inhibition of EZH2 in mouse B16-F1 migrating cells assessed as fold change in H3K27me3-independent regulated Csrnp1-mRNA expression at 3 uM measured by […] analysis relative to control cells; method in brief: as §2
[20] = biological target: Histone-lysine N-methyltransferase EZH2 (Mus musculus) (UniProt Q61188); assay: Inhibition of EZH2 in mouse B16-F1 migrating cells assessed as fold change in H3K27me3-independent regulated Pwwp2b-mRNA expression at 3 uM measured by […] analysis relative to control cells; method in brief: as §2
[21] = biological target: Histone-lysine N-methyltransferase EZH2 (Mus musculus) (UniProt Q61188); assay: Inhibition of EZH2 in mouse B16-F1 migrating cells assessed as fold change in H3K27me3-independent regulated Fam214b-mRNA expression at 3 uM measured by […] analysis relative to control cells; method in brief: as §2
[22] = biological target: Histone-lysine N-methyltransferase EZH2 (Mus musculus) (UniProt Q61188); assay: Inhibition of EZH2 in mouse B16-F1 migrating cells assessed as fold change in H3K27me3-buffered regulated Pde4d-mRNA expression at 3 uM measured by ChIP-seq analysis relative to control cells; method in brief: as §1
[23] = biological target: Histone-lysine N-methyltransferase EZH2 (Mus musculus) (UniProt Q61188); assay: Inhibition of EZH2 in mouse B16-F1 migrating cells assessed as fold change in H3K27me3-buffered regulated Rbl1-mRNA expression at 3 uM measured by […] analysis relative to control cells; method in brief: as §1
[24] = biological target: Histone-lysine N-methyltransferase EZH2 (Mus musculus) (UniProt Q61188); assay: Inhibition of EZH2 in mouse B16-F1 migrating cells assessed as fold change in H3K27me3-buffered regulated Ankrd26-mRNA expression at 3 uM measured by […] analysis relative to control cells; method in brief: as §1

## OC[C@H]1O[C@@H](n2cnc3cc(Cl)c(Cl)cc32)[C@H](O)[C@@H]1O
[1]
  log2FC: -0.65
[2]
  log2FC: 0.62
[3]
  log2FC: 1.02
[4]
  log2FC: 0.46
[5]
  log2FC: -0.48
[6]
  log2FC: -0.73
[7]
  log2FC: -0.83
[8]
  log2FC: -0.47
[9]
  log2FC: -0.54
[10]
  log2FC: -0.79

## CCCc1cc(C)[nH]c(=O)c1CNC(=O)c1cc(-c2ccnc(N3CCN(C)CC3)c2)cc2c1cnn2C(C)C
[11]
  log2FC: -0.61
[12]
  log2FC: -0.42
[13]
  log2FC: -0.47
[14]
  log2FC: -0.39
[15]
  log2FC: 1.06
[16]
  log2FC: -0.77
[17]
  log2FC: -0.44
[18]
  log2FC: -0.76
[19]
  log2FC: 0.64
[20]
  log2FC: 0.46
[21]
  log2FC: 0.53
[22]
  log2FC: 0.75
[23]
  log2FC: -0.43
[24]
  log2FC: -0.47
